One may read the inhibition as the share of the control response that was lost under treatment. Usually IC50 stands for the point on the concentration scale where inhibition reaches its midpoint.

Series [1] addresses Lysosomal alpha-glucosidase (Homo sapiens) (UniProt P10253). The experiment in a line: Inhibition of lysosomal alpha-glucosidase in human fibroblast at 50 uM after 24 hrs. An outline of the steps:
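Wild-type human fibroblasts (DMEM, 10% FBS, passages 14–30) were plated overnight, then exposed to compound in fresh medium for 24 h at 37 °C, 5% CO2. Lysosomal enzyme activity was then assayed in intact monolayers after the medium was removed. Triplicate determinations.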

In series [2] the target is T1, Lysosomal acid glucosylceramidase (Homo sapiens, UniProt P04062).
T1 sequence (P04062 whole entry): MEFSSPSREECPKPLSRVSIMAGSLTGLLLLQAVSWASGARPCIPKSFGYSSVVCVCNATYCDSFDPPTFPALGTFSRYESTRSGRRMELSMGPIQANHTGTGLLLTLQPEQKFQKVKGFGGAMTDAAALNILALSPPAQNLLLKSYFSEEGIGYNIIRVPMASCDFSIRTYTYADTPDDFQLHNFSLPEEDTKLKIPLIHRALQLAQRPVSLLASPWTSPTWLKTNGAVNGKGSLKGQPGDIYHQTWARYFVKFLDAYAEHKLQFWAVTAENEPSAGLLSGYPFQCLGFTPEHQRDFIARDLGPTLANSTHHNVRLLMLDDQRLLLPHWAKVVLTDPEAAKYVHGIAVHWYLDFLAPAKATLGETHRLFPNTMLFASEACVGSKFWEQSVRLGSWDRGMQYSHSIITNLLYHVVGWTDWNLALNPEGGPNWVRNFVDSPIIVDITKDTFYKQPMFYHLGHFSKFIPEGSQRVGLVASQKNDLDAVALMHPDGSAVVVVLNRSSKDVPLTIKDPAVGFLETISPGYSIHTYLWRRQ
The experiment in a line: Competitive inhibition of recombinant Imiglucerase using 4-methylumbelliferyl-beta-D-glucopyranoside as substrate preincubated for 30 mins before substrate addition at pH 5.2 by Lineweaver-Burk plot assay.

Series [3] deals with T1, Lysosomal acid glucosylceramidase. Kind of series: Competitive inhibition of recombinant Imiglucerase using 4-methylumbelliferyl-beta-D-glucopyranoside as substrate preincubated for 30 mins before substrate addition at pH 5.2 by Dixon plot assay.
Series [4] has the same target. The experiment in a line: Competitive inhibition of recombinant Imiglucerase using 4-methylumbelliferyl-beta-D-glucopyranoside as substrate preincubated for 30 mins before substrate addition at pH 7.0 by Dixon plot assay.
Another series deals with Saccharomyces cerevisiae. The experiment in a line: Inhibition of bakers yeast alpha-glucosidase at100 uM.
In the next series the test system is Oryza sativa. Kind of series: Inhibition of rice alpha-glucosidase at 100 uM.
Series [5] concerns the target Alpha-galactosidase (Coffea arabica) (UniProt Q42656). Kind of series: Inhibition of green coffee beans alpha-galactosidase at 100 uM.
The target of series [6] is T2, Lysosomal acid glucosylceramidase (Homo sapiens) (UniProt P04062).
T2 sequence (whole entry): T1 sequence (P04062 whole entry)
The experiment in a line: Inhibition of lysosomal beta-glucosidase in human fibroblast using 4-methylumbelliferyl-beta-D-glucopyranoside as substrate preincubated at 5 uM for 24 hrs before substrate addition measured after 2 hrs by fluorimetry. The gist of the method: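 Wild-type human fibroblasts (DMEM, 10% FBS; passages 14–30) plated overnight, then compound in fresh medium for 24 h at 37 °C, 5% CO2. Intact washed monolayers given PBS plus 200 mM acetate pH 4.0 and 5 mM 4-MU-β-glucoside, 37 °C for 2 h. Stopped by lysis in glycine/NaOH pH 10.6. Fluorescence at 355/460 nm; triplicate.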

The target of series [7] is Lysosomal alpha-glucosidase (Homo sapiens) (UniProt P10253). The experiment in a line: Inhibition of lysosomal alpha-glucosidase in human fibroblast at 5 uM after 24 hrs.
In series [8] the target is T3, Beta-galactosidase (Homo sapiens) (UniProt P16278).
T3 sequence (whole entry): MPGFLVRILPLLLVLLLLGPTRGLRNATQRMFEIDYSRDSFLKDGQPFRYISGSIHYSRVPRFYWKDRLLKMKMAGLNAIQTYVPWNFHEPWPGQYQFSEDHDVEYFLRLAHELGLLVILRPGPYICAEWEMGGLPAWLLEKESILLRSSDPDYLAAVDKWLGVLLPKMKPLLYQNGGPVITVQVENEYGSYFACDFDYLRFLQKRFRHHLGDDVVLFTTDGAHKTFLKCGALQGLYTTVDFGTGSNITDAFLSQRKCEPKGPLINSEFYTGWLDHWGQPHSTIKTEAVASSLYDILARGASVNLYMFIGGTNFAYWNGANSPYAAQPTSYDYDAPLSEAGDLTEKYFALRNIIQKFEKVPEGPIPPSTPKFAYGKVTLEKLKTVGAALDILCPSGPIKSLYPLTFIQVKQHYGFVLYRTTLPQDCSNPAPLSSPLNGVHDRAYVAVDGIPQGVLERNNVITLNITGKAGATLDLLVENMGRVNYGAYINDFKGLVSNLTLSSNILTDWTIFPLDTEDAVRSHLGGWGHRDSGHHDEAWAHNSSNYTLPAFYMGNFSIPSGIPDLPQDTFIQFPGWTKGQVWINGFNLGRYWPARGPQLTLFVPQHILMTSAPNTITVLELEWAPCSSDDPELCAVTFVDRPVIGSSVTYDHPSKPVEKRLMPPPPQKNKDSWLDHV
Kind of series: Inhibition of lysosomal beta-galactosidase in human fibroblast at 5 uM after 24 hrs.

Series [9] concerns the target T4, Alpha-galactosidase A (Homo sapiens) (UniProt P06280).
T4 sequence (whole entry): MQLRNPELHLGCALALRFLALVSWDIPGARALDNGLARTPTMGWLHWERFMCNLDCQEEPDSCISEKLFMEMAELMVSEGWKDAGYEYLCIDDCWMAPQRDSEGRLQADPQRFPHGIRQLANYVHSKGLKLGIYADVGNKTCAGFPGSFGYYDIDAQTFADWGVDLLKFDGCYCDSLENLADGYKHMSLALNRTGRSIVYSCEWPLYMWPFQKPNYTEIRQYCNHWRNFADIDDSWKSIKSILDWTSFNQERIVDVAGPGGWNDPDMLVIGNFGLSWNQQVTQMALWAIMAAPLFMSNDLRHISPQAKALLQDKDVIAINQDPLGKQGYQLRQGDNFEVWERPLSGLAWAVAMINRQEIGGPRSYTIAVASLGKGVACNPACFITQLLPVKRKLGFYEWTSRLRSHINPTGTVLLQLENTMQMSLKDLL
Kind of series: Inhibition of lysosomal alpha-galactosidase in human fibroblast at 5 uM after 24 hrs.

A short description of series [10]: Stabilization of recombinant imiglucerase at 1 uM at 48 degC after 60 mins by fluorimetry relative to incubation at 37 degC. An outline of the steps:
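Imiglucerase (2 mg/mL aliquots) heated at 48 °C with compound, three concentrations. At set times, residual activity measured with 4 mM 4-MU-β-glucoside (McIlvaine pH 5.2, Triton X-100, taurocholate) after acetate-phosphate pH 5.0, 10 min at 37 °C. Read at 355/460 nm. Ratio is relative enzymatic activity, inhibitor vs control, taken at 60 min. Activity relative to unheated (37 °C) enzyme; triplicate.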

Series [11] in a line: Cytotoxicity against human fibroblasts at 50 uM. The conditions noted are these: fibroblast. It is filed as cell-based.

Calls of active or inactive are those of the source. No cut-off for these calls is given here. A value given as a limit tells only on which side of the number the result lay.

Chain of Alpha-galactosidase (Coffea arabica) (Q42656 16-378 limits assumed): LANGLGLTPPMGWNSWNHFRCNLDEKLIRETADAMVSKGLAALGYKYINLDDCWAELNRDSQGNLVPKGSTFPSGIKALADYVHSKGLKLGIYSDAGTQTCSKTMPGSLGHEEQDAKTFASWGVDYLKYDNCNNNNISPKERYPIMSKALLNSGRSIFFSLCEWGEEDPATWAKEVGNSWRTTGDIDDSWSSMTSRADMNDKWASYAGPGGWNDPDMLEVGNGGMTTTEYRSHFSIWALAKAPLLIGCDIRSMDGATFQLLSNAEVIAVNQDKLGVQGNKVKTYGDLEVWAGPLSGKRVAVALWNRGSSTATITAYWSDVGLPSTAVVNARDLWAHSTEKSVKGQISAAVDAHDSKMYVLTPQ

Consider `CCCCCCCCCN[C@@H]1[C@H](O)[C@@H](O)[C@H](O)[C@@H](O)[C@@H]1O`, for which the inhibition entry (in series [1]; in the series on Saccharomyces cerevisiae; in the series on Oryza sativa; in series [5]) was “inactive” throughout. The figures for the concentration for half-maximal inhibition (IC50) in [2], in series [3] and in series [4] were 52600 nM, 52600 nM and 24900 nM, respectively.

On to `CCCCCCCCCN(CCCCCCCCC)[C@@H]1[C@H](O)[C@H](O)[C@@H](O)[C@H](O)[C@H]1O.Cl`, for which the results for the half-maximal inhibitory concentration (IC50) in series [2], in series [3] and in series [4] were 1720 nM, 1720 nM and 530 nM, respectively. In addition, the inhibition was more than 39% in series [6], less than 16% in series [7], less than 16% in series [8] and less than 16% in series [9]. Besides, the inhibition result (with Saccharomyces cerevisiae; with Oryza sativa; in series [5]) was “inactive” in each case. Besides, the Ratio in [10] came to 1.2. In [11], the Activity entry was “Toxic”.

In the case of `CCCCCCCCCN[C@H]1[C@H](O)[C@@H](O)[C@H](O)[C@@H](O)[C@@H]1OCCCCCCCCC.Cl`, the half-maximal inhibitory concentration (IC50) was determined as 670 nM in series [2], 670 nM in [3] and 170 nM in series [4]. In addition, the inhibition in series [6] was more than 39%; in series [7], less than 16%; in series [8] it was less than 16%; in series [9] it was less than 16%. Moreover, the inhibition result (in the series with Saccharomyces cerevisiae; with Oryza sativa; in [5]) was “inactive” each time. Besides, the Ratio in [10] worked out at 5.2. For the same molecule, in series [11], the Activity result is listed as “Toxic”.

As for `CCCCCCCCCN[C@@H]1[C@H](O)[C@H](O)[C@@H](O)[C@H](O)[C@H]1O.Cl`, the inhibition entry (in [1]; in the series on Saccharomyces cerevisiae; in the series with Oryza sativa; in series [5]) was “inactive” in each case. The results for the IC50 in series [2], in series [3] and in series [4] were 80 nM, 80 nM and 25 nM, respectively. Besides, in series [6], the inhibition is more than 39%. In series [10], the Ratio stood at 5.

As for `CCCCCCCCCN[C@H]1[C@H](O)[C@@H](O)[C@H](O)[C@@H](O)[C@@H]1O`, the inhibition entry (in series [1]; in the series with Saccharomyces cerevisiae; in the series on Oryza sativa; in [5]) was “inactive” in each case. In addition, the concentration for half-maximal inhibition (IC50) stood at 3900 nM in [2], 3900 nM in series [3] and 780 nM in [4].

In the case of `CCCCCCCCCN[C@H]1[C@H](O)[C@@H](O)[C@H](O)[C@@H](O)[C@@H]1OC.Cl`, the inhibition result (in [1]; with Saccharomyces cerevisiae; with Oryza sativa; in series [5]) was “inactive” in each case. For the same molecule, the half-inhibitory concentration (IC50) amounted to 4400 nM in [2], 4400 nM in series [3] and 670 nM in series [4].

On to `CCCCCCCCCN[C@H]1[C@H](O)[C@@H](O)[C@H](O)[C@@H](O)[C@H]1OCCCCCCCCC.Cl`, for which the IC50 in [2] worked out at 4 nM; in [3], 4 nM; in [4], 5 nM. In [6], this molecule had an inhibition of more than 39%. Besides, the inhibition entry (in series [7]; in series [8]; in [9]; with Saccharomyces cerevisiae; in the series on Oryza sativa; in [5]) was “inactive” each time. Moreover, the Ratio in [10] stood at 29. Moreover, the Activity result in [11] was “Toxic”.

Consider `CCCCCCCCCO[C@H]1[C@@H](N)[C@H](O)[C@@H](O)[C@H](O)[C@H]1O.Cl`, for which the inhibition entry (in [1]; in the series on Saccharomyces cerevisiae; with Oryza sativa; in series [5]) was “inactive” in each case. The results for the half-inhibitory concentration (IC50) in series [2], in [3] and in series [4] were 450 nM, 450 nM and 120 nM, respectively. This molecule yielded an inhibition in [6] of more than 39%. The Ratio in [10] was found to be 2.2.

In the case of `CCCCCCCCCN[C@H]1[C@H](O)[C@@H](O)[C@H](O)[C@@H](O)[C@H]1OC.Cl`, the inhibition entry (in series [1]; in the series on Saccharomyces cerevisiae; with Oryza sativa; in [5]) was “inactive” each time. Also, the IC50 in series [2] was 130 nM; in series [3], 130 nM; in series [4] it was 19 nM. Besides, in series [6], the inhibition was more than 39%. Besides, the Ratio in [10] was 2.

The values above are taken from ChEMBL document CHEMBL2163314, “Potent aminocyclitol glucocerebrosidase inhibitors are subnanomolar pharmacological chaperones for treating gaucher disease” (J Med Chem, 2012).
